The results in this text go back to ChEMBL document CHEMBL1155482, “Synthesis, anticancer activity and apoptosis inducing ability of anthranilamide-PBD conjugates” (2010).

Counter-ions that a name gives are not always drawn. The source made the active and inactive calls. The rule behind the calls is not given here.

One experiment has as its system A549. Nature of the experiment: Cytotoxicity against human A549 cells after 48 hrs by SRB assay. Particulars: A549, 48 h. The class given is functional. A digest of the protocol: (§1)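 Sulforhodamine B assay estimating cell density from cellular protein content, run on human cancer lines of lung, breast, oral, colon, cervix, ovary and prostate origin, with GI50 values derived.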
In general terms: Sulforhodamine B stains cellular protein and so reports cell mass.

For another experiment, the system named is HOP-62. Description: Cytotoxicity against human HOP62 cells after 48 hrs by SRB assay. The class given is functional. Particulars: HOP-62, 48 h. A digest of the protocol:
as §1

The test system of the next experiment is ZR-75-1. Nature of the experiment: Cytotoxicity against human ZR-75-1 cells after 48 hrs by SRB assay. Format: functional. Particulars: ZR-75-1, 48 h. A digest of the protocol:
as §1

The next experiment relates to MCF7. Nature of the experiment: Cytotoxicity against human MCF7 cells after 48 hrs by SRB assay. Format: functional. Particulars: MCF7, 48 h. A digest of the protocol:
as §1

Experiment [1] in a line: Cytotoxicity against human DWD cells after 48 hrs by SRB assay. The class given is functional. A digest of the protocol:
as §1

For another experiment, the system named is KB. Description: Cytotoxicity against human KB cells after 48 hrs by SRB assay. Format: functional. A digest of the protocol: as §1
The nature of experiment [2]: Cytotoxicity against human Gurav cells after 48 hrs by SRB assay. Format: functional. A digest of the protocol: as §1
In another experiment the test system is PC-3. Description: Cytotoxicity against human PC3 cells after 48 hrs by SRB assay. Particulars: PC-3, 48 h. The class given is functional. A digest of the protocol: as §1
The test system of a further experiment is A2780. Description: Cytotoxicity against human A2780 cells after 48 hrs by SRB assay. The class given is functional. Particulars: A2780, 48 h. A digest of the protocol:
as §1

The test system of a further experiment is COLO 205. Nature of the experiment: Cytotoxicity against human COLO205 cells after 48 hrs by SRB assay. Format: functional. Particulars: COLO 205, 48 h. A digest of the protocol: as §1
Another experiment has as its system SiHa. Nature of the experiment: Cytotoxicity against human SiHa cells after 48 hrs by SRB assay. Format: functional. A digest of the protocol:
as §1

Experiment [3] relates to A-375. Description: Cell cycle arrest in human A375 cells assessed as accumulation at S phase at 1 uM by FACS analysis. The class given is functional. A digest of the protocol: (§2)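 A375 cells were exposed to compound for 24 h, and cell cycle distribution was measured by FACS. The sub-G1 peak (labelled G0) was scored as the apoptotic cell percentage and compared with untreated control cells.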
(In general: A flow cytometer gives signals particle by particle.)

The subject of experiment [4] is A-375. Description: Cell cycle arrest in human A375 cells assessed as accumulation at G0/G1 phase at 1 uM by FACS analysis. The class given is functional. A digest of the protocol:
as §2

The test system of experiment [5] is A-375. Description: Cell cycle arrest in human A375 cells assessed as accumulation at G2/M phase at 1 uM by FACS analysis. Format: functional. A digest of the protocol:
as §2

Experiment [6] has as its system A-375. Description: Induction of apoptosis in human A375 cells assessed as cells in dub G1 phase at 1 uM after 24 hrs by FACS analysis. Format: functional. A digest of the protocol: as §2
Experiment [7] deals with A-375. Nature of the experiment: Antitumor activity against human A375 cells assessed as cell viability at 1 uM after 24 hrs by MTT assay. The class given is functional, cell-based. For orientation: Tetrazolium assays rely on reduction of a dye to a coloured formazan, in cell work by metabolically active cells.
Experiment [8] deals with A-375. Nature of the experiment: Induction of apoptosis in human A375 cells assessed as caspase 3 activation at 1 uM after 24 hrs by fluorimetry. The class given is functional, cell-based. A digest of the protocol:
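Caspase-3 activity in treated A375 cells was measured by fluorimetry relative to untreated cells.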

For orientation: GI50 means the concentration at which growth is held to half of that of the control. Read a high GI50 as less potent growth inhibition. For the molecule `COc1cc2c(cc1OCCCN1CCN(C(=O)c3ccccc3NCc3ccncc3)CC1)N=C[C@@H]1CCCN1C2=O`, the concentration for 50% growth inhibition (GI50) with A549 was 2000 nM; with HOP-62 it was 2200 nM; with ZR-75-1, 180 nM; with MCF7 it was 130 nM; in experiment [1], 170 nM; with KB, 150 nM. The concentration for 50% growth inhibition (GI50) in experiment [2] came to 180 nM; in the experiment with PC-3 it was 1800 nM; with A2780 it was 190 nM; in the experiment on COLO 205, 190 nM; with SiHa it was 1800 nM.
`COc1cc2c(cc1OCCCCCN1CCN(C(=O)c3cc(Cl)ccc3NCc3coc4ccccc4c3=O)CC1)N=C[C@@H]1CCCN1C2=O`: the GI50 came out at 170 nM in the experiment on A549; 1800 nM with HOP-62; 160 nM in the experiment with ZR-75-1; 150 nM in the experiment with MCF7; 170 nM in experiment [1]; 160 nM in the experiment with KB. The concentration for 50% growth inhibition (GI50) was determined as 170 nM in experiment [2]; 160 nM in the experiment with PC-3; 180 nM in the experiment with A2780; 2300 nM in the experiment on COLO 205; 160 nM in the experiment with SiHa.
For the molecule `O=C(c1ccccc1NCc1ccc2ccccc2c1)N1CCNCC1`, the Activity with A-375 [3] came out at 14.56%; with A-375 [4] it was 72.22%; with A-375 [5] it was 14.78%; in the experiment on A-375 [6] it was 1.233%. The result with A-375 [7] was Active.
As to `COc1cc2c(cc1OCCCCCCN1CCN(C(=O)c3ccccc3NCc3ccncc3)CC1)N=C[C@@H]1CCCN1C2=O`, the GI50 with A549 was determined as 2200 nM; in the experiment with HOP-62 it was 25000 nM; in the experiment with ZR-75-1, 2000 nM; in the experiment on MCF7, 150 nM; in experiment [1], 170 nM; with KB, 150 nM. Besides, the 50% growth inhibitory concentration (GI50) in experiment [2] is 180 nM; with PC-3, 1800 nM; in the experiment on A2780, 190 nM; in the experiment with COLO 205, 2600 nM; in the experiment on SiHa, 1900 nM.
For `COc1cc2c(cc1O)N=C[C@@H]1CCCN1C2=O`, the GI50 in the experiment with A549 worked out at 160 nM; in the experiment with HOP-62, 150 nM; in the experiment on MCF7 it was 170 nM; in the experiment on KB it was 170 nM; in experiment [2] it was 160 nM; with PC-3, 200 nM. Besides, the values for the GI50 in the experiment on A2780, with COLO 205 and with SiHa were 140 nM, 110 nM and 170 nM, respectively. Further, the Activity with A-375 [3] amounted to 23.08%; in the experiment with A-375 [4], 67.67%; in the experiment on A-375 [5], 12.19%; with A-375 [6], 2.683%. Besides, the result in the experiment with A-375 [8] and in the experiment with A-375 [7] was Active.
Regarding `COc1cc2c(cc1OCCCCCN1CCN(C(=O)c3cc(Cl)ccc3NCc3ccc4ccccc4c3)CC1)N=C[C@@H]1CCCN1C2=O`, the GI50 in the experiment with A549 came to 2000 nM; in the experiment on HOP-62, 2000 nM; in the experiment on ZR-75-1 it was 180 nM; with MCF7, 140 nM; in experiment [1], 170 nM; in the experiment with KB, 140 nM. The GI50 is 170 nM in experiment [2]; 170 nM with PC-3; 180 nM in the experiment with A2780; 29000 nM in the experiment on COLO 205; 1800 nM with SiHa.
For `COc1cc2c(cc1OCCCCCN1CCN(C(=O)c3ccccc3NCc3coc4ccccc4c3=O)CC1)N=C[C@@H]1CCCN1C2=O`, the GI50 with A549 is 160 nM; in the experiment with HOP-62, 1800 nM; with ZR-75-1, 160 nM; in the experiment with MCF7, 140 nM; in [1] it was 160 nM; in the experiment on KB, 150 nM. The 50% growth inhibitory concentration (GI50) in experiment [2] was determined as 170 nM; in the experiment with PC-3, 140 nM; with A2780, 180 nM; with COLO 205, 2400 nM; with SiHa it was 130 nM. The Activity with A-375 [3] worked out at 13.34%; in the experiment on A-375 [4], 81.9%; with A-375 [5], 6.68%; with A-375 [6] it was 3.483%. Also, the outcome with A-375 [8] and in the experiment on A-375 [7] was Active.
`COc1cc2c(cc1OCCCCCN1CCN(C(=O)c3ccccc3NCc3ccncc3)CC1)N=C[C@@H]1CCCN1C2=O`: the concentration for 50% growth inhibition (GI50) amounted to 2000 nM in the experiment with A549; 2300 nM in the experiment with HOP-62; 2000 nM in the experiment with ZR-75-1; 160 nM in the experiment with MCF7; 150 nM in experiment [1]; 150 nM in the experiment on KB. For the same molecule, the GI50 in experiment [2] was found to be 170 nM; in the experiment with PC-3 it was 170 nM; in the experiment with A2780, 170 nM; in the experiment on COLO 205, 25000 nM; with SiHa, 1800 nM.
With `COc1cc2c(cc1OCCCCCCN1CCN(C(=O)c3ccccc3NCc3cc(OC)c(OC)c(OC)c3)CC1)N=C[C@@H]1CCCN1C2=O`, the GI50 turned out to be 180 nM in the experiment with A549; 1900 nM with HOP-62; 180 nM in the experiment on ZR-75-1; 140 nM in the experiment with MCF7; 150 nM in experiment [1]; 150 nM in the experiment on KB. Moreover, the GI50 in experiment [2] stood at 170 nM; with PC-3, 160 nM; in the experiment on A2780, 170 nM; with COLO 205 it was 160 nM; with SiHa, 1800 nM.
On to `COc1cc2c(cc1OCCCCCN1CCN(C(=O)c3ccccc3NCc3cc(OC)c(OC)c(OC)c3)CC1)N=C[C@@H]1CCCN1C2=O`, for which the GI50 with A549 is 1900 nM; in the experiment on HOP-62, 1900 nM; in the experiment on ZR-75-1 it was 160 nM; in the experiment with MCF7, 140 nM; in experiment [1], 140 nM; with KB, 140 nM. Further, the GI50 in experiment [2] amounted to 160 nM; with PC-3, 140 nM; in the experiment with A2780 it was 160 nM; with COLO 205, 2200 nM; in the experiment on SiHa, 170 nM.
For the molecule `O=C(c1ccccc1NCc1coc2ccccc2c1=O)N1CCNCC1`, the Activity in the experiment on A-375 [3] worked out at 18.53%; with A-375 [4], 68.39%; in the experiment with A-375 [5] it was 15.45%; with A-375 [6], 1.15%. The outcome with A-375 [7] was Active.
For the molecule `COc1cccc2c1C(=O)c1c(O)c3c(c(O)c1C2=O)C[C@@](O)(C(=O)CO)C[C@@H]3O[C@H]1C[C@H](N)[C@H](O)[C@H](C)O1` [DOXORUBICIN HYDROCHLORIDE], the GI50 in the experiment with HOP-62 is 140 nM; in the experiment with MCF7, 170 nM; in experiment [1] it was 100 nM; in the experiment on KB, 170 nM; in [2], 170 nM; with A2780, 160 nM. For the same molecule, the 50% growth inhibitory concentration (GI50) with COLO 205 is 140 nM; in the experiment on SiHa, 170 nM.
Take `COc1cc2c(cc1OCCCN1CCN(C(=O)c3ccccc3NCc3cc(OC)c(OC)c(OC)c3)CC1)N=C[C@@H]1CCCN1C2=O`: the concentration for 50% growth inhibition (GI50) with A549 was found to be 2000 nM; in the experiment on HOP-62, 2100 nM; in the experiment on ZR-75-1, 170 nM; in the experiment with MCF7, 140 nM; in experiment [1] it was 150 nM; with KB, 150 nM. For the same molecule, the GI50 in [2] was found to be 170 nM; in the experiment with PC-3 it was 160 nM; in the experiment with A2780 it was 180 nM; with COLO 205, 170 nM; with SiHa, 170 nM.
As for `COc1cc2c(cc1OCCCCCCN1CCN(C(=O)c3ccccc3NCc3ccc4ccccc4c3)CC1)N=C[C@@H]1CCCN1C2=O`, the GI50 came out at 170 nM in the experiment on A549; 1900 nM in the experiment with HOP-62; 160 nM in the experiment with ZR-75-1; 140 nM with MCF7; 160 nM in experiment [1]; 150 nM in the experiment on KB. In addition, the concentration for 50% growth inhibition (GI50) in experiment [2] was 170 nM; in the experiment on PC-3, 150 nM; with A2780 it was 190 nM; in the experiment on COLO 205, 180 nM; in the experiment on SiHa it was 150 nM.
